# Experimental data as given in ChEMBL document CHEMBL1795205, “The new 5- or 6-azapyrimidine and cyanuric acid derivatives of l-ascorbic acid bearing the free C-5 hydroxy or C-4 amino group at the ethylenic spacer: CD-spectral absolute configuration determination and biological activity evaluations” (Eur J Med Chem, 2011).
# System: MCF7
# Assay: Induction of cell cycle arrest in human MCF7 cells assessed as accumulation at G2/M phase at 10 uM after 48 hrs by flow cytometry (reference value: 6.82 +/- 0.3%)
# Assay type: functional
# Conditions: not given
# In short: (§1)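 Cells were seeded at 3×10⁵ per well in 6-well plates and treated after overnight incubation for 24 and 48 h. They were trypsinized, washed three times in PBS, fixed in cold ethanol and stored at −20 °C. Pellets were washed twice in PBS and treated with RNase A at 37 °C for 15 min, then stained with PI for 30 min in the dark. DNA content was measured by flow cytometry.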
row,SMILES,Activity [%]
1,O=C1O/C(=C\Cn2ccc(NC(=O)c3ccccc3)nc2=O)C(OCc2ccccc2)=C1OCc1ccccc1,5.52

# System: MCF7
# Assay: Induction of cell cycle arrest in human MCF7 cells assessed as accumulation at G1 phase at 5 uM after 48 hrs by flow cytometry (reference value: 52.3 +/- 6.1%)
# Assay type: functional
# Conditions: not given
# In short: as §1
row,SMILES,Activity [%]
1,O=C1O/C(=C\Cn2ccc(NC(=O)c3ccccc3)nc2=O)C(OCc2ccccc2)=C1OCc1ccccc1,50.6

# System: HeLa
# Assay: Induction of cell cycle arrest in human HeLa cells assessed as accumulation at subG1 phase at 10 uM after 24 hrs by flow cytometry (reference value: 0.49 +/- 0.2%)
# Assay type: functional
# Conditions: not given
# In short: as §1
row,SMILES,Activity [%]
1,O=C1O/C(=C\Cn2ccc(NC(=O)c3ccccc3)nc2=O)C(OCc2ccccc2)=C1OCc1ccccc1,0.2

# System: HeLa
# Assay: Induction of cell cycle arrest in human HeLa cells assessed as accumulation at S phase at 10 uM after 24 hrs by flow cytometry (reference value: 44.4 +/- 8.7%)
# Assay type: functional
# Conditions: not given
# In short: as §1
row,SMILES,Activity [%]
1,O=C1O/C(=C\Cn2ccc(NC(=O)c3ccccc3)nc2=O)C(OCc2ccccc2)=C1OCc1ccccc1,53.7

# System: HeLa
# Assay: Induction of cell cycle arrest in human HeLa cells assessed as accumulation at G2/M phase at 10 uM after 24 hrs by flow cytometry (reference value: 10.9 +/- 2.6%)
# Assay type: functional
# Conditions: not given
# In short: as §1
row,SMILES,Activity [%]
1,O=C1O/C(=C\Cn2ccc(NC(=O)c3ccccc3)nc2=O)C(OCc2ccccc2)=C1OCc1ccccc1,8.45

# System: MCF7
# Assay: Induction of cell cycle arrest in human MCF7 cells assessed as accumulation at G2/M phase at 5 uM after 48 hrs by flow cytometry (reference value: 6.82 +/- 0.3%)
# Assay type: functional
# Conditions: not given
# In short: as §1
row,SMILES,Activity [%]
1,O=C1O/C(=C\Cn2ccc(NC(=O)c3ccccc3)nc2=O)C(OCc2ccccc2)=C1OCc1ccccc1,13.9

# System: MCF7
# Assay: Induction of cell cycle arrest in human MCF7 cells assessed as accumulation at subG1 phase at 5 uM after 48 hrs by flow cytometry (reference value: 0.51 +/- 0.01%)
# Assay type: functional
# Conditions: not given
# In short: as §1
row,SMILES,Activity [%]
1,O=C1O/C(=C\Cn2ccc(NC(=O)c3ccccc3)nc2=O)C(OCc2ccccc2)=C1OCc1ccccc1,0.37

# System: HeLa
# Assay: Induction of cell cycle arrest in human HeLa cells assessed as accumulation at G1 phase at 5 uM after 24 hrs by flow cytometry relative to control
# Assay type: functional
# Conditions: not given
# In short: as §1
row,SMILES,Activity [%]
1,O=C1O/C(=C\Cn2ccc(NC(=O)c3ccccc3)nc2=O)C(OCc2ccccc2)=C1OCc1ccccc1,47.1

# System: HeLa
# Assay: Induction of cell cycle arrest in human HeLa cells assessed as accumulation at G2/M phase at 5 uM after 48 hrs by flow cytometry relative to control
# Assay type: functional
# Conditions: not given
# In short: as §1
row,SMILES,Activity [%]
1,O=C1O/C(=C\Cn2ccc(NC(=O)c3ccccc3)nc2=O)C(OCc2ccccc2)=C1OCc1ccccc1,2.8

# System: MCF7
# Assay: Induction of cell cycle arrest in human MCF7 cells assessed as accumulation at subG1 phase at 10 uM after 48 hrs by flow cytometry (reference value: 0.51 +/- 0.01%)
# Assay type: functional
# Conditions: not given
# In short: as §1
row,SMILES,Activity [%]
1,O=C1O/C(=C\Cn2ccc(NC(=O)c3ccccc3)nc2=O)C(OCc2ccccc2)=C1OCc1ccccc1,0.32

# System: MCF7
# Assay: Induction of cell cycle arrest in human MCF7 cells assessed as accumulation at G1 phase at 10 uM after 48 hrs by flow cytometry (reference value: 52.3 +/- 6.1%)
# Assay type: functional
# Conditions: not given
# In short: as §1
row,SMILES,Activity [%]
1,O=C1O/C(=C\Cn2ccc(NC(=O)c3ccccc3)nc2=O)C(OCc2ccccc2)=C1OCc1ccccc1,56.6

# System: SW-620
# Assay: Cytostatic activity against human SW620 cells assessed as inhibition of cell proliferation after 72 hrs by MTT assay
# Assay type: functional, cell-based
# Conditions: SW-620, 72 h
# In short: (§2)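 Monolayer cells grown in DMEM with 10% FBS were seeded on day 0 at 3000–6000 cells/well, set by each line's doubling time. Agents were added the next step in five 10-fold dilutions (0.01–100) for 72 h, with DMSO ≤0.1% and a solvent control. MTT absorbance was converted to percentage growth versus untreated wells on the same plate. Where all PGs exceeded 50, the top concentration was reported as ">". ANOVA/Tukey, p<0.05.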
row,IC50 [nM],SMILES
1,> 100000,O=C1O/C(=C\Cn2ccc(NC(=O)c3ccccc3)nc2=O)C(OCc2ccccc2)=C1OCc1ccccc1

# System: HeLa
# Assay: Induction of cell cycle arrest in human HeLa cells assessed as accumulation at S phase at 10 uM after 48 hrs by flow cytometry (reference value: 40.6 +/- 0.1%)
# Assay type: functional
# Conditions: not given
# In short: as §1
row,SMILES,Activity [%]
1,O=C1O/C(=C\Cn2ccc(NC(=O)c3ccccc3)nc2=O)C(OCc2ccccc2)=C1OCc1ccccc1,39.5

# System: HeLa
# Assay: Induction of cell cycle arrest in human HeLa cells assessed as accumulation at subG1 phase at 10 uM after 48 hrs by flow cytometry (reference value: 0.16 +/- 0.01%)
# Assay type: functional
# Conditions: not given
# In short: as §1
row,SMILES,Activity [%]
1,O=C1O/C(=C\Cn2ccc(NC(=O)c3ccccc3)nc2=O)C(OCc2ccccc2)=C1OCc1ccccc1,0.56

# System: HeLa
# Assay: Induction of cell cycle arrest in human HeLa cells assessed as accumulation at G1 phase at 5 uM after 48 hrs by flow cytometry relative to control
# Assay type: functional
# Conditions: not given
# In short: as §1
row,SMILES,Activity [%]
1,O=C1O/C(=C\Cn2ccc(NC(=O)c3ccccc3)nc2=O)C(OCc2ccccc2)=C1OCc1ccccc1,60.8

# System: MCF7
# Assay: Cytostatic activity against human MCF7 cells assessed as inhibition of cell proliferation after 72 hrs by MTT assay
# Assay type: functional, cell-based
# Conditions: MCF7, 72 h
# In short: as §2
row,IC50 [nM],SMILES
1,2030,O=C1O/C(=C\Cn2ccc(NC(=O)c3ccccc3)nc2=O)C(OCc2ccccc2)=C1OCc1ccccc1

# System: MCF7
# Assay: Induction of cell cycle arrest in human MCF7 cells assessed as accumulation at S phase at 5 uM after 48 hrs by flow cytometry (reference value: 40.9 +/- 5.7%)
# Assay type: functional
# Conditions: not given
# In short: as §1
row,SMILES,Activity [%]
1,O=C1O/C(=C\Cn2ccc(NC(=O)c3ccccc3)nc2=O)C(OCc2ccccc2)=C1OCc1ccccc1,35.6

# System: HeLa
# Assay: Induction of cell cycle arrest in human HeLa cells assessed as accumulation at subG1 phase at 5 uM after 24 hrs by flow cytometry relative to control
# Assay type: functional
# Conditions: not given
# In short: as §1
row,SMILES,Activity [%]
1,O=C1O/C(=C\Cn2ccc(NC(=O)c3ccccc3)nc2=O)C(OCc2ccccc2)=C1OCc1ccccc1,0.04

# System: MCF7
# Assay: Induction of cell cycle arrest in human MCF7 cells assessed as accumulation at subG1 phase at 10 uM after 24 hrs by flow cytometry (reference value: 0.68 +/- 0.4%)
# Assay type: functional
# Conditions: not given
# In short: as §1
row,SMILES,Activity [%]
1,O=C1O/C(=C\Cn2ccc(NC(=O)c3ccccc3)nc2=O)C(OCc2ccccc2)=C1OCc1ccccc1,0.2
